Reference: ChEMBL document CHEMBL2396515, “Quercetin-POC conjugates: Differential stability and bioactivity profiles between breast cancer (MCF-7) and colorectal carcinoma (HCT116) cell lines” (Bioorg Med Chem, 2013)
The source made the active and inactive calls. The rule behind the calls is not given here.

What was measured:
[1] = Solubility of the compound in PBS buffer at 300 uM; type: physicochemical
Summary of the method: (§1)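 DMSO stocks ([…]–10 mM) were serially diluted into PBS pH 7.4 or DMEM with 10% FBS to final 0.5, 5, 25, 50, 100, 200 µM (2% DMSO) and 300 µM (3% DMSO). Solubility was judged by forward light scattering in a laser nephelometer.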

HCT-116 [2] = experiment: Drug metabolism in human HCT116 cells assessed as quercetin-glucuronide level at 30 uM after 3 hrs by HPLC analysis; type: ADME, cell-based; conditions: hct-116, 3 h
Summary of the method: (§2)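 MCF-7 or HCT116 cells were seeded at 2×10^5 per well and grown 24 h at 37 °C, 5% CO2, then given 30 µM conjugate. At 1, 3, 6 and 12 h cells were PBS-washed, trypsinized, sonicated and filtered. Lysates were run on C18 HPLC (UV 340 nm). Each species is reported as a percentage of integrated peak area; peaks were identified by MALDI-TOF MS.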

HCT-116 [3] = experiment: Drug metabolism in human HCT116 cells assessed as quercetin-glucuronide level at 30 uM after 6 hrs by HPLC analysis; type: ADME, cell-based; conditions: hct-116, 6 h; summary of the method: as §2
[4] = Metabolic stability in human HCT116 cells assessed as compound remaining at 30 uM after 1 hr by HPLC analysis; type: ADME, cell-based, HCT-116; conditions: read-out: Stability; summary of the method: as §2
HCT-116 [5] = experiment: Drug metabolism in human HCT116 cells assessed as quercetin sulfate level at 30 uM after 12 hrs by HPLC analysis; type: ADME, cell-based; conditions: hct-116, 12 h; summary of the method: as §2
MCF7 [6] = experiment: Drug metabolism in human MCF7 cells assessed as quercetin-glucuronide level at 30 uM after 12 hrs by HPLC analysis; type: ADME, cell-based; conditions: mcf7, 12 h; summary of the method: as §2
MCF7 [7] = experiment: Drug metabolism in human MCF7 cells assessed as quercetin sulfate level at 30 uM after 1 hr by HPLC analysis; type: ADME, cell-based; conditions: mcf7, 1 h; summary of the method: as §2
HCT-116 [8] = experiment: Drug metabolism in human HCT116 cells assessed as quercetin level at 30 uM after 12 hrs by HPLC analysis; type: ADME, cell-based; conditions: hct-116, 12 h; summary of the method: as §2
[9] = Metabolic stability in human HCT116 cells assessed as compound remaining at 30 uM after 3 hrs by HPLC analysis; type: ADME, cell-based, HCT-116; conditions: read-out: Stability; summary of the method: as §2
HCT-116 [10] = experiment: Drug metabolism in human HCT116 cells assessed as quercetin level at 30 uM after 3 hrs by HPLC analysis; type: ADME, cell-based; conditions: hct-116, 3 h; summary of the method: as §2
HCT-116 [11] = experiment: Cytotoxicity against human HCT116 cells at 1 to 100 uM after 12 hrs by MTT assay; type: functional, cell-based
Summary of the method: (§3)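 MCF-7 or HCT116 cells were seeded at 5×10^3 per well in DMEM with 10% FBS and grown 1 day at 37 °C, 5% CO2. Compounds in 1% DMSO were added at 1, 5, 10, 50, 100 or 250 µM. Viability was read by MTT after 12 h; each assay was done three times.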

[12] = Metabolic stability in human HCT116 cells assessed as compound remaining at 30 uM after 12 hrs by HPLC analysis; type: ADME, cell-based, HCT-116; conditions: read-out: Stability; summary of the method: as §2
MCF7 [13] = experiment: Drug metabolism in human MCF7 cells assessed as quercetin-glucuronide level at 30 uM after 1 hr by HPLC analysis; type: ADME, cell-based; conditions: mcf7, 1 h; summary of the method: as §2
HCT-116 [14] = experiment: Drug metabolism in human HCT116 cells assessed as quercetin-glucuronide level at 30 uM after 12 hrs by HPLC analysis; type: ADME, cell-based; conditions: hct-116, 12 h; summary of the method: as §2
MCF7 [15] = experiment: Drug metabolism in human MCF7 cells assessed as quercetin sulfate level at 30 uM after 12 hrs by HPLC analysis; type: ADME, cell-based; conditions: mcf7, 12 h; summary of the method: as §2
[16] = Half life of the compound in PBS buffer at pH 7.4 at 50 uM by HPLC analysis; type: physicochemical
Summary of the method: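 Compound at 50 µM in PBS pH 7.4, incubated at 37 °C. Aliquots were drawn at 0, 1, 3, 6, 12, 24, 48 and 96 h and analysed by C18 reverse-phase HPLC with an acetonitrile/0.1% formic acid gradient, detected by UV at 340 nm.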

[17] = Metabolic stability in human MCF7 cells assessed as compound remaining at 30 uM after 3 hrs by HPLC analysis; type: ADME, cell-based; conditions: read-out: Stability; summary of the method: as §2
[18] = Metabolic stability in human MCF7 cells assessed as compound remaining at 30 uM after 1 hr by HPLC analysis; type: ADME, cell-based; conditions: read-out: Stability; summary of the method: as §2
MCF7 [19] = experiment: Cytotoxicity against human MCF7 cells at 1 to 100 uM after 12 hrs by MTT assay; type: functional, cell-based; summary of the method: as §3
MCF7 [20] = experiment: Metabolic stability in human MCF7 cells assessed as compound remaining at 30 uM after 12 hrs by HPLC analysis; type: ADME, cell-based; conditions: mcf7, 12 h; summary of the method: as §2
HCT-116 [21] = experiment: Drug metabolism in human HCT116 cells assessed as quercetin level at 30 uM after 6 hrs by HPLC analysis; type: ADME, cell-based; conditions: hct-116, 6 h; summary of the method: as §2
HCT-116 [22] = experiment: Drug metabolism in human HCT116 cells assessed as quercetin-glucuronide level at 30 uM after 1 hr by HPLC analysis; type: ADME, cell-based; conditions: hct-116, 1 h; summary of the method: as §2
[23] = Metabolic stability in human MCF7 cells assessed as compound remaining at 30 uM after 6 hrs by HPLC analysis; type: ADME, cell-based; conditions: read-out: Stability; summary of the method: as §2
MCF7 [24] = experiment: Drug metabolism in human MCF7 cells assessed as quercetin level at 30 uM after 12 hrs by HPLC analysis; type: ADME, cell-based; conditions: mcf7, 12 h; summary of the method: as §2
[25] = Solubility of the compound in PBS buffer at 0.5 to 300 uM; type: physicochemical; summary of the method: as §1
[26] = Solubility of the compound in DMEM cell-free cell culture medium up to 100 uM; type: physicochemical; summary of the method: as §1
HCT-116 [27] = experiment: Drug metabolism in human HCT116 cells assessed as quercetin sulfate level at 30 uM after 3 hrs by HPLC analysis; type: ADME, cell-based; conditions: hct-116, 3 h; summary of the method: as §2
HCT-116 [28] = experiment: Drug metabolism in human HCT116 cells assessed as quercetin level at 30 uM after 1 hr by HPLC analysis; type: ADME, cell-based; conditions: hct-116, 1 h; summary of the method: as §2
[29] = Half life of the compound in DMEM cell-free cell culture medium at 50 uM by HPLC analysis; type: physicochemical
Summary of the method: (§4)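 Conjugates diluted from a 10 mM DMSO stock to 50 µM final in cell-free culture medium (DMEM with 10% FBS), held at 37 °C. Samples were taken at 0, 1, 3, 6, 12, 24, 48 and 96 h, vortexed, and run on C18 reverse-phase HPLC with an acetonitrile/0.1% formic acid gradient at 1 mL/min, detected by UV at 340 nm.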

HCT-116 [30] = experiment: Drug metabolism in human HCT116 cells assessed as quercetin sulfate level at 30 uM after 6 hrs by HPLC analysis; type: ADME, cell-based; conditions: hct-116, 6 h; summary of the method: as §2
[31] = Chemical stability of the compound in DMEM cell-free cell culture medium at 50 uM after 24 to 54 hrs by HPLC analysis; type: physicochemical; summary of the method: as §4
HCT-116 [32] = experiment: Drug metabolism in human HCT116 cells assessed as quercetin sulfate level at 30 uM after 1 hr by HPLC analysis; type: ADME, cell-based; conditions: hct-116, 1 h; summary of the method: as §2
[33] = Metabolic stability in human HCT116 cells assessed as compound remaining at 30 uM after 6 hrs by HPLC analysis; type: ADME, cell-based, HCT-116; conditions: read-out: Stability; summary of the method: as §2
HCT-116 [34] = experiment: Drug metabolism in human HCT116 cells assessed as methyl quercetin level at 30 uM after 12 hrs by HPLC analysis; type: ADME, cell-based; conditions: hct-116, 12 h; summary of the method: as §2
HCT-116 [35] = experiment: Drug metabolism in human HCT116 cells assessed as methyl quercetin level at 30 uM after 3 hrs by HPLC analysis; type: ADME, cell-based; conditions: hct-116, 3 h; summary of the method: as §2
MCF7 [36] = experiment: Drug metabolism in human MCF7 cells assessed as quercetin sulfate level at 30 uM after 3 hrs by HPLC analysis; type: ADME, cell-based; conditions: mcf7, 3 h; summary of the method: as §2
MCF7 [37] = experiment: Drug metabolism in human MCF7 cells assessed as methyl quercetin level at 30 uM after 12 hrs by HPLC analysis; type: ADME, cell-based; conditions: mcf7, 12 h; summary of the method: as §2
HCT-116 [38] = experiment: Drug metabolism in human HCT116 cells assessed as methyl quercetin level at 30 uM after 1 hr by HPLC analysis; type: ADME, cell-based; conditions: hct-116, 1 h; summary of the method: as §2
MCF7 [39] = experiment: Drug metabolism in human MCF7 cells assessed as methyl quercetin level at 30 uM after 1 hr by HPLC analysis; type: ADME, cell-based; conditions: mcf7, 1 h; summary of the method: as §2
HCT-116 [40] = experiment: Drug metabolism in human HCT116 cells assessed as methyl quercetin level at 30 uM after 6 hrs by HPLC analysis; type: ADME, cell-based; conditions: hct-116, 6 h; summary of the method: as §2
[41] = Drug degradation in DMEM cell-free cell culture medium assessed as formation of quercetin at 50 uM after 1 hr by HPLC analysis; type: physicochemical; summary of the method: as §4

Compound	Stability (HCT-116 [2])	Stability (HCT-116 [3])	remaining at 1 h, 30 µM [4]	Stability (MCF7 [6])	Stability (MCF7 [7])	remaining at 3 h, 30 µM [9]	Activity (HCT-116 [11])	remaining at 12 h, 30 µM [12]	Stability (MCF7 [13])	Stability (HCT-116 [14])	Stability (MCF7 [15])	half-life at 50 µM [16]	remaining at 3 h, 30 µM [17]	remaining at 1 h, 30 µM [18]	Activity (MCF7 [19])	Stability (MCF7 [20])	remaining at 6 h, 30 µM [23]	Stability (MCF7 [24])	solubility [25]	solubility [26]	also measured
CC(C)OC(=O)OCOc1c(-c2ccc(O)c(O)c2)oc2cc(O)cc(O)c2c1=O	Stable	Stable	80%	Stable	Stable	76%	inactive	65%	Stable	Stable	Stable	> 96 h	49%	92%	Active	Stable	4%	Stable	soluble	soluble	solubility [1]: soluble; Stability (HCT-116 [5]): Stable; Stability (HCT-116 [8]): Stable; Stability (HCT-116 [10]): Stable; Stability (HCT-116 [21]): Stable; Stability (HCT-116 [22]): Stable; Stability (HCT-116 [27]): Stable; Stability (HCT-116 [28]): Stable; half-life at 50 µM [29]: 54 h; Stability (HCT-116 [30]): Stable; Stability [31]: Stable; Stability (HCT-116 [32]): Stable; remaining at 6 h, 30 µM [33]: 71%
CC(C)OC(=O)OCOc1cc(O)c2c(=O)c(O)c(-c3ccc(O)c(O)c3)oc2c1	Stable	Stable	65%	Stable	Stable	34%	Active	12%	Stable	Stable	Stable	> 96 h	6%	51%	Active	Stable	2%	Stable	Insoluble	soluble	Stability (HCT-116 [34]): Stable; Stability (HCT-116 [35]): Stable; Stability (MCF7 [36]): Stable; Stability (MCF7 [37]): Stable; Stability (HCT-116 [38]): Stable; Stability (MCF7 [39]): Stable; Stability (HCT-116 [40]): Stable; Drug degradation [41]: Active; half-life at 50 µM [29]: 1 h; Stability (HCT-116 [32]): Stable; remaining at 6 h, 30 µM [33]: 18%
